Laboratory results as given in article PMC11001196 (Microbial Biotechnology, 2024).
Where two headings read alike, the source gives them in different places. Blank lines part the entries; values can stand above or below the molecule they belong to.

How the values were obtained:
FS6 = assay: spectrophotometric kinetics, Lineweaver-Burk; assay type: biochemical, metagenome; conditions: pH 5.5, 25 °C, HAM poly-buffer
Procedure, shortened: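 Purified metagenome-derived acid phosphatase (imidazole-gradient eluted, dialysed into MES/HEPES/acetate buffer with 150 mM NaCl) at 0.1-1 µM in 0.1 mL HAM poly-buffer (40 mM HEPES, 40 mM acetic acid, 40 mM MES). […] at 0 to 0.22 mM; hydrolysis followed spectrophotometrically. Vmax and Km derived from Michaelis–Menten analysis and Lineweaver–Burk double-reciprocal plots.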

[1] = molecular target: FS6 acid phosphatase (class C acid phosphatase, histidine-tagged recombinant FS6); assay: AUC

Molecule: Nc1ncnc2c1ncn2[C@@H]1O[C@H](COP(=O)(O)O)[C@@H](O)[C@H]1O [adenosine 5'-monophosphate]
Km (FS6; read-out: AMP-5’ / Km): 180 ± 70 µM

Molecule: FS6 acid phosphatase (class C acid phosphatase, histidine-tagged recombinant FS6) (enzyme)
stoichiometry N [1]: 10

Other lines, results leading:

Km (FS6; read-out: GMP-5’ / Km): 220 ± 20 µM
Molecule: Nc1nc2c(ncn2[C@@H]2O[C@H](COP(=O)(O)O)[C@@H](O)[C@H]2O)c(=O)[nH]1 [guanosine 5'-monophosphate]

Km (FS6; read-out: pNPP / Km): 40 ± 10 µM
Molecule: O=[N+]([O-])c1ccc(OP(=O)(O)O)cc1 [p-nitrophenyl phosphate]

Km (FS6; read-out: UMP-5’ / Km): 180 ± 130 µM
Molecule: O=c1ccn([C@@H]2O[C@H](COP(=O)(O)O)[C@@H](O)[C@H]2O)c(=O)[nH]1 [uridine 5'-monophosphate]
